In ChEMBL document CHEMBL1148479, “Antineoplastic agents. 520. Isolation and structure of irciniastatins A and B from the Indo-Pacific marine sponge Ircinia ramosa” (2004):
Values after ≈ are worked out from the molar mass of the structure shown.

Assays:
Type in all cases: functional
BXPC-3 = experiment: Compound was tested for cancer cell line growth inhibition against human pancreas (BXPC-3) cell line
Method in brief: (§1)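 NCI sulforhodamine B protocol. Cells in 5% fetal bovine serum/RPMI1640 are seeded in 96-well plates and incubated 24 h, then exposed to serial compound dilutions for 48 h. Cells are fixed with trichloroacetic acid, stained with SRB and read by microplate reader. GI50 is the concentration giving a 50% reduction in net protein increase, calculated from optical density.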

Cryptococcus neoformans = experiment: Compound was tested for minimum inhibitory concentration against Cryptococcus neoformans ATCC 90112
Method in brief: (§2)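 Standard broth microdilution susceptibility method. The fungal test follows the M27-A yeast reference standard. MIC is the lowest concentration that inhibits all visible growth of the organism (optically clear wells).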

DU-145 = experiment: Compound was tested for cancer cell line growth inhibition against human prostate (DU-145) cell line; method in brief: as §1
HUVEC = experiment: Compound was tested for cancer cell line growth inhibition against human umbilical vein endothelial cells
KM-20L2 = experiment: Compound was tested for cancer cell line growth inhibition against human colon (KM20L2) cell line; method in brief: as §1
MCF7 = experiment: Compound was tested for cancer cell line growth inhibition against human breast (MCF-7) cell line; method in brief: as §1
NCI-H460 = experiment: Compound was tested for cancer cell line growth inhibition against lung cancer cells (NCI-H460); conditions: Homo sapiens; method in brief: as §1
Neisseria gonorrhoeae = experiment: Compound was tested for minimum inhibitory concentration against Neisseria gonorrhoeae ATCC 49226; method in brief: as §2
P388 = experiment: Compound was tested for cancer cell line growth inhibition against murine P388 leukemia cell line; conditions: Mus musculus
Method in brief: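 Murine P388 leukemia cells are grown in 10% horse serum/Fisher medium for 24 h, then incubated 48 h with serial compound dilutions. Cells are counted on a particle counter, and ED50 for growth inhibition is calculated from the counts.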

SF-268 = experiment: Compound was tested for cancer cell line growth inhibition against human central nervous system (SF268) cell line; method in brief: as §1

C=C(C)CC(OC)[C@H](O)C(=O)N[C@@H](OC)[C@@H]1C[C@@H](O)C(C)(C)[C@@H](C[C@H](O)[C@@H](C)[C@H]2Cc3c(C)c(O)cc(O)c3C(=O)O2)O1 (stereo not given in full) [IRCINIASTATIN A]
GI50 (BXPC-3): 0.5 ng/mL (≈ 0.82 nM) | MIC (Cryptococcus neoformans): 16000 ng/mL (≈ 26200 nM) | GI50 (DU-145): 1.6 ng/mL (≈ 2.62 nM) | GI50 (HUVEC): < 0.5 ng/mL | GI50 (KM-20L2): 2.1 ng/mL (≈ 3.44 nM) | GI50 (MCF7): 0.66 ng/mL (≈ 1.08 nM) | GI50 (NCI-H460): 0.73 ng/mL (≈ 1.2 nM) | MIC (Neisseria gonorrhoeae): 64000 ng/mL (≈ 105000 nM) | GI50 (P388): 6 ng/mL (≈ 9.84 nM) | GI50 (SF-268): 1.2 ng/mL (≈ 1.97 nM)
